Three compounds from ChEMBL document CHEMBL1128473, “[(Biaryloxy)alkyl]isoxazoles: picornavirus inhibitors” (J Med Chem, 1995) can be followed below.

Structures are written as SMILES. ≈ marks a conversion by molar mass, not a printed value.

The experiment concerns Human rhinovirus sp. Put plainly: Concentration inhibiting 50% of the serotypes tested to 50% of the viral concentration of untreated controls following 72 hr of exposure. It counts as functional. The procedure, abridged:
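Tissue culture infectious dose (TCID50) assay against a panel of 10 human rhinovirus serotypes. For each serotype, the viral concentration was compared with untreated controls after 72 h of compound exposure. MIC50 is the compound concentration at which half of the serotypes tested are reduced to 50% of the untreated-control viral concentration.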

Take `Cc1cc(CCCOc2c(C)cc(-c3ccc(Cl)cc3)cc2C)on1`: the MIC50 stood at 0.12 µM (≈ 0.0427 µg/mL).
With `Cc1cc(CCCOc2c(C)cc(-c3ccc(F)c(F)c3)cc2C)on1`, the MIC50 came to 0.16 µM (≈ 0.0572 µg/mL).
The same measure for `Cc1cc(CCCOc2c(C)cc(-c3ccccc3F)cc2C)on1`: 0.11 µM (≈ 0.0373 µg/mL).
